# An excerpt weighted towards active compounds, which were near 2.8% of everything screened.
# NPY1 pot ag – NPY-Y1 receptor potentiators or agonists, primary screen, cell-based; Neuropeptide Y receptor type 1 (Homo sapiens), P25929; activation, % at 3.6 µM; 0.37% of 220,000 active; NPY-Y1 expressing cells, potentiator/agonist activation; in the data active = activation above about 33%, passing the limit was not always enough;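 note: cells stimulated with NPY at EC10 then isoproterenol at EC100; 0% = low agonist plus stimulus and 100% = saturating agonist plus stimulus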
# NPY-Y1 antag – NPY-Y1 receptor antagonists, primary screen, cell-based; inhibition, % at 3.6 µM; 1% of 200,000 active; AID 1040, 2008; Neuropeptide Y receptor type 1 (Homo sapiens), P25929; HEK293-CNG Y1 cells, membrane potential fluorescence; NPY at EC95, then isoproterenol;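 active = inhibition above the campaign mean inhibition of all tested compounds plus 3 SD, cut at about 20% in these data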;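 note: 0% = DMSO wells given NPY plus isoproterenol and 100% = isoproterenol alone without NPY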
#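 Material: HEK293 Y1/CNG channel cell line | Also added: NPY (25 nM), isoproterenol (1 µM), Ro 20-1724 (25 µM) | Compound: One concentration, 3.6 µM, in 0.4% DMSO | Schedule: 3 h dye uptake, 1 h room-temperature compound, 45 min post-isoproterenol | Signal: Membrane-potential fluorescent dye readout | Read-out: % inhibition of NPY effect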
# Measles CPE – compounds protecting cells from measles virus cytopathic effect, primary screen, measles RdRp inhibitor project, single point, MLSMR library, absorbance. Measles virus-infected cells, CPE protection. protection (pct of control), % at 4 µM. 1.5% of 140,000 active; in the data active = protection mostly above about 24%, no sharp cut-off; inactive = mostly below about 26%
# Mdm2 ligase inh – MDM2-luciferase reporter signal enhancers, primary screen, MDM2 E3 ligase inhibitor project, cell-based, luminescence, 1536-well | cell-based MDM2 ubiquitination luciferase reporter, 2 h; 0 = plate control, 100 = twice control, blank-subtracted | 0.11% of 210,000 active | E3 ubiquitin-protein ligase Mdm2 (Homo sapiens), Q00987 | signal enhancement, % at 5 µM;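 active = signal enhancement of 30% or more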;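 note: luminescence tracks abundance of the self-degrading MDM2-luciferase fusion protein; higher signal means inhibition of MDM2 E3 ligase activity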
# Target sequence (Q00987 whole entry, looked up, the tested form may be a part): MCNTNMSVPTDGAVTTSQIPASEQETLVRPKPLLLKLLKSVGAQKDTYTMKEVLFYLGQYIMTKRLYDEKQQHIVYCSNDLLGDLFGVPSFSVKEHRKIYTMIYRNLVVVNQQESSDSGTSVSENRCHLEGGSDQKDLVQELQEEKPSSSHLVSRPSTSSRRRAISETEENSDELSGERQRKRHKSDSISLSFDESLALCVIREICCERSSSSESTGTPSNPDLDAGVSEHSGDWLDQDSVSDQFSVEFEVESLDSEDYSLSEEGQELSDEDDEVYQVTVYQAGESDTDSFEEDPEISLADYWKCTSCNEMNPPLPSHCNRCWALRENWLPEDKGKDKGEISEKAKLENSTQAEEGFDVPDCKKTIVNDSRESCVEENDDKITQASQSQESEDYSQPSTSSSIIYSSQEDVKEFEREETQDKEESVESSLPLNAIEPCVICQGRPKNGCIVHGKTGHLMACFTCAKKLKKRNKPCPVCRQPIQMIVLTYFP
#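 Assay system: stable mammalian line carrying autodegrading MDM2–luciferase fusion reporter; Input: 2000 cells in each well; Compound dosing: single-point 5 µM; Schedule: 2 h compound exposure at 37 °C; Signal: SteadyLite luciferase luminescence after 15 min room-temperature reagent incubation; Evaluation: % luminescence enhancement versus blank-corrected plate control mean; Benchmarks: plate controls and plate blanks.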
# NPY2 pot ag – NPY-Y2 potentiators or agonists, primary screen, cell-based. Neuropeptide Y receptor type 2 (Homo sapiens), P49146. cells expressing NPY-Y2, potentiator/agonist read-out. activation, % at 3.6 µM. 0.45% of 220,000 active; in the data active = activation above about 27%;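 note: cells stimulated with NPY near EC25 plus isoproterenol at EC100; 0% = vehicle plus submaximal agonist and 100% = vehicle plus saturating agonist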
# NPY-Y2 antag – NPY-Y2 receptor antagonists, primary screen, cell-based; inhibition, % at 2.7 µM; 0.99% of 140,000 active; NPY-Y2 expressing cells, antagonist mode; Neuropeptide Y receptor type 2 (Homo sapiens), P49146; in the data active = inhibition above about 17%;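 note: 0% = vehicle with agonist challenge and 100% = reference antagonist with challenge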
# NPY-Y2 confirm – NPY-Y2 potentiators or agonists, confirmation, cell-based. cell-based NPY-Y2 potentiator/agonist assay. 20% of 450 active. activation, % at 3.6 µM. shares compounds with NPY2 pot ag. AID 1539, 2009; in the data active = activation above about 33%
# NPY-Y1 potentiator – NPY-Y1 potentiators or agonists, counter-screen for NPY-Y2 potentiator project, cell-based, fluorescence | shares compounds with NPY2 pot ag | Y1 HEK293-CNG cells, membrane potential fluorescence | activation, % at 3.6 µM | 20% of 450 active | AID 1651, 2009; in the data active = activation above about 45%;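 note: cells stimulated with submaximal NPY then isoproterenol with phosphodiesterase inhibitor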
# NPY-Y1 ag 2 – NPY-Y1 direct agonists, selectivity assay for NPY-Y2 potentiator project, cell-based, fluorescence. 37% of 450 active. shares compounds with NPY2 pot ag. activation, % at 3.6 µM. AID 1702, 2009. HEK293 Y1-CNGC, membrane potential fluorescence, agonism;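 active = activation above the mean of DMSO-only control wells plus 3 SD, cut at about 18% in these data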;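 note: cells stimulated with 1 µM isoproterenol plus the PDE inhibitor Ro 20-1724; 0% = isoproterenol with DMSO and no NPY and 100% = 40 nM NPY; Y1 agonists lower the membrane potential dye signal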
# CNGC inh – CNGC cAMP sensor activity inhibitors, counter-screen for NPY-Y2 potentiator project, cell-based, HEK293-CNG parental, membrane potential fluorescence; shares compounds with NPY2 pot ag; isoproterenol cAMP; inhibition, % at 3.6 µM; 32% of 450 active;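 active = inhibition above the control-well mean plus 3 SD of those wells, cut at about 22% in these data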;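 note: 0% = DMSO with isoproterenol and 100% = DMSO without isoproterenol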
# Y2 agonist ctr – NPY-Y2 direct agonists, counter-screen for NPY-Y2 potentiator project, cell-based, fluorescence; activation, % at 3.6 µM; 56% of 450 active; HEK293 Y2/CNGC cells, membrane potential fluorescence, agonist mode; shares compounds with NPY2 pot ag; AID 1710, 2009;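 active = activation above the mean of solvent-only control wells plus 3 SD, cut at about 10% in these data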;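 note: cells stimulated by isoproterenol with no NPY added so direct agonism is tested; 0% = DMSO with isoproterenol alone and 100% = NPY at EC100 plus isoproterenol; agonism lowers probe fluorescence through less cAMP and CNG channel opening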
# An asterisk follows results filed as active; x = no result given.
SMILES,NPY1 pot ag,NPY-Y1 antag,Measles CPE,Mdm2 ligase inh,NPY2 pot ag,NPY-Y2 antag,NPY-Y2 confirm,NPY-Y1 potentiator,NPY-Y1 ag 2,CNGC inh,Y2 agonist ctr
Cc1ccc(-n2c(SCC(N)=O)nc3c(c2=O)C2(CCCC2)Cc2ccccc2-3)cc1,26,-12,18,-4,35*,-4,32,47*,43*,29*,42*
CCOC(=O)c1[nH]c2ccc(F)cc2c1NC(=O)CN1CCN(C/C=C/c2ccccc2)CC1,29,-2,7,-3,38*,-1,67*,90*,68*,71*,53*
Oc1ccc(Nc2nc(N3CCCC3)c3ccccc3n2)cc1,-5,2,7,-16,-7,3,x,x,x,x,x
CCOc1cc(CNc2ccc(OC)cc2)cc(Br)c1OCC(=O)NC(C)(C)C,4,7,5,-12,4,1,x,x,x,x,x
O=C(/C=C/c1cn(-c2ccccc2)nc1-c1cccnc1)N1CCCC1,20,-2,x,-12,28*,x,12,22,12,4,15*
CCOCC(=O)Nc1nc2ccc(S(C)(=O)=O)cc2s1,-22,1,10,-2,-8,0,x,x,x,x,x
CCN(C(=O)c1cc2c(=O)[nH]c3ccc(C)cc3c2s1)c1ccc(OC)cc1,-47,x,x,-5,-1,x,x,x,x,x,x
Cc1cc(=O)[nH]c(-c2ccccc2OC(F)(F)F)n1,-22,x,x,-8,3,x,x,x,x,x,x
O=C(COC(=O)c1ccc(O)cc1)Nc1ccccc1-c1ccccc1,-4,2,13,-1,-2,6,x,x,x,x,x
CCCOP(=O)(OCCC)C(Nc1ccc(C(C)C)cc1)c1ccc([N+](=O)[O-])cc1 (stereo unspecified),28,9,1,-6,35*,13,12,24,16,6,8
O=C(O)C1CCCN1C(=O)Nc1ccccc1 (stereo unspecified),-36,1,4,-17,-7,3,x,x,x,x,x
Brc1ccc(-c2csc(Nc3nc(-c4ccc(Br)cc4)cs3)n2)cc1,-11,x,x,-13,-12,x,x,x,x,x,x
Cc1cccc(C)c1NC(=S)N(CCCN1CCOCC1)Cc1cccnc1,12,-4,x,-8,8,x,x,x,x,x,x
O=C(O)c1ccccc1Nc1ccccc1C(=O)O,-4,4,4,8,-17,-2,x,x,x,x,x
CCOC(=O)c1c(C2CC2)csc1NC(=O)COC(=O)c1cnc(Cl)c(Cl)c1,15,-2,5,-17,60*,6,-11,-22,-26,-12,-14
CCc1cc(C(=O)OC)c(NC(=O)CC2NCCNC2=O)s1 (stereo unspecified),-9,-3,1,-17,-7,0,x,x,x,x,x
Cc1cc(N/C(=N/S(=O)(=O)c2ccc(F)cc2)c2ccccc2)n(-c2ccccc2)n1,-9,0,x,-11,28*,x,-3,-17,-27,-23,-15
COc1cc2nc(NCC3CCCO3)n3nc(-c4cccnc4)nc3c2cc1OC (stereo unspecified),15,3,9,-31,65*,-2,-1,8,1,4,9
CC(C)c1ccc(S(=O)(=O)c2n[nH]n3c2nc(=O)c2ccccc23)cc1,-11,4,19,-1,0,13,x,x,x,x,x
CC(C)(C)n1cc(S(=O)(=O)c2ccccc2)[nH]c1=O,-2,3,x,-17,41*,x,-1,2,-2,0,9
Cc1ccc(C(=O)n2nc(-n3cccc3)c3c(C)cc(C)nc32)cc1,29,-5,x,-7,57*,x,17,29,24*,3,18*
O=C(NC1CCCCC1)NC1CC2CCC(C1)N2C(=O)NCc1ccccc1 (stereo unspecified),-24,-2,12,-2,7,2,x,x,x,x,x
Clc1ccc(-n2cc(COCc3ccccc3)nn2)cc1,-28,8,x,-33,-23,x,x,x,x,x,x
Cc1ccc2cc(C)c(SCC(=O)Nc3ccc(S(=O)(=O)N4CCCC4)cc3)nc2c1,10,x,x,x,-21,x,x,x,x,x,x
COc1ccc(C(=O)Nn2c(SCC(=O)N3CCC(C)CC3)nc3ccccc3c2=O)cc1,-3,1,5,-63,-15,7,x,x,x,x,x
SMILES,NPY1 pot ag,NPY-Y1 antag,Measles CPE,Mdm2 ligase inh,NPY2 pot ag,NPY-Y2 antag,NPY-Y2 confirm,NPY-Y1 potentiator,NPY-Y1 ag 2,CNGC inh,Y2 agonist ctr
CCOc1ccccc1NC(=O)C1C2CCC3C(CCC21)C3(Cl)Cl (stereo unspecified),-18,10,x,-11,-13,x,x,x,x,x,x
Cc1sc2c(c1C)c(=O)nc1scc(C)n12,-16,3,x,x,-4,4,x,x,x,x,x
O=C(NCc1cccc(Cl)c1)c1cc(COc2ccc3ncccc3c2)on1,3,0,x,-14,37*,x,-2,-29,-10,-5,-1
COc1cc(/C=N/NC(=O)Cn2ccc(C(F)(F)F)n2)cc(OC)c1OC,10,-1,x,15,3,x,x,x,x,x,x
COc1ccc(-c2nc3cnccn3c2Nc2ccc(C)cc2)cc1,-15,12,1,-8,29*,10,47*,43,29*,27*,52*
Cc1ccc(NS(=O)(=O)c2cc([N+](=O)[O-])ccc2NNC(=S)Nc2cccc(Cl)c2)c(C)c1,38,-11,14,-11,31*,-7,76*,97*,79*,62*,75*
O=C1C(Nc2ccccc2)=C/C(=N/S(=O)(=O)c2cccs2)c2ccccc21,18,-4,1,-4,48*,-8,68*,74*,60*,53*,67*
